The source made the active and inactive calls. No cut-off for these calls is given here.
Legend:
[1] = target: T1, Epidermal growth factor receptor (Homo sapiens, UniProt P00533, L858R); assay: Inhibition of EGFR L858R mutant after 1.5 hr by FRET assay; assay type: protein assay
[2] = tested on: NCI-H1975; assay: Induction of apoptosis in human NCI-H1975 cells harboring EGFR L858R/T790M mutant after 48 hrs by flow cytometry assay
[3] = target: T2, Epidermal growth factor receptor (Homo sapiens, UniProt P00533, L861Q); assay: Inhibition of EGFR L861Q mutant after 1.5 hr by FRET assay; assay type: protein assay
[4] = target: Receptor tyrosine-protein kinase erbB-4 (Homo sapiens) (UniProt Q15303); assay: Binding affinity to ErbB4 at 100 nM
[5] = target: Tyrosine-protein kinase BTK (Homo sapiens) (UniProt Q06187); assay: Binding affinity to BTK at 100 nM
[6] = tested on: HCC827; assay: Induction of Cell cycle arrest in human HCC827 cells harboring EGFR del E746-A750 mutant assessed as G1 phase cells after 24 hrs by flow cytometry assay; assay type: functional, cell-based
Method in brief: (§1)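 Cells in six-well plates serum-starved 24 h to synchronize in G0−G1, then treated at indicated concentrations for 24 h. Lightly trypsinized and cell-cycle distribution analysed by flow cytometry.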

[7] = target: Tyrosine-protein kinase TXK (Homo sapiens) (UniProt P42681); assay: Binding affinity to TXK at 100 nM
[8] = target: Tyrosine-protein kinase Blk (Homo sapiens) (UniProt P51451); assay: Binding affinity to BLK at 100 nM
[9] = target: T1, Epidermal growth factor receptor; assay: Binding affinity to EGFR L858R mutant
[10] = Toxicity in SCID mouse assessed as mortality at 10 mg/kg, po administered qd for 14 days relative to control; assay type: organism-based; parameters: dose 10 mg/kg, route oral; details: in vivo, read-out: Activity
Method in brief: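 Six-week-old SCID mice bearing subcutaneous H1975 NSCLC xenografts (2 × 10⁶ cells, right flank) were randomized at 380−420 mm³ average tumour volume (10−12 days post implantation), n = 6/group. They were dosed orally once daily for 14 days with vehicle or compound (10 or 30 mg/kg; 0.1 mL/20 g body weight). Mortality and body weight were tracked during treatment against vehicle controls.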

[11] = target: Receptor tyrosine-protein kinase erbB-2 (Homo sapiens) (UniProt P04626); assay: Binding affinity to ErbB2 at 100 nM
[12] = target: T3, Epidermal growth factor receptor (Homo sapiens, UniProt P00533, T790M); assay: Binding affinity to EGFR T790M mutant
[13] = tested on: NCI-H1975; assay: Antitumor activity against human NCI-H1975 cells xenografted in SCID mouse at 10 mg/kg, po administered qd for 14 days relative to control; assay type: functional, organism-based; parameters: dose 10 mg/kg
Method in brief: (§2)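 Six-week-old SCID mice inoculated s.c. in the right flank with H1975 cells (2 × 10⁶/mouse). At mean tumour volume 380−420 mm³ (10−12 days), randomized n = 6/group. Oral dosing daily for 14 days, 0.1 mL/20 g, vehicle as control. Tumours measured every other day by caliper, volume = W²(L/2). Body weight monitored. Significance p < 0.05 versus vehicle.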

[14] = tested on: A549; assay: Antiproliferative activity against human A549 cells expressing wild type EGFR coexpressing k-Ras mutant after 72 hrs by MTS assay; details: A549, 72 h
[15] = target: T4, Epidermal growth factor receptor (Homo sapiens, UniProt P00533, L858R/T790M); assay: Binding affinity to EGFR L858R/T790M mutant
[16] = target: T3, Epidermal growth factor receptor; assay: Inhibition of EGFR T790M mutant after 1.5 hr by FRET assay; assay type: protein assay
[17] = tested on: NCI-H1975; assay: Antitumor activity against human NCI-H1975 cells xenografted in SCID mouse at 30 mg/kg, po administered qd for 14 days relative to control; assay type: functional, organism-based; parameters: dose 30 mg/kg; method in brief: as §2
[18] = tested on: Mus musculus; assay: Toxicity in SCID mouse assessed as weight loss at 10 mg/kg, po administered qd for 14 days relative to control; assay type: organism-based; parameters: dose 10 mg/kg, route oral; details: in vivo, 336 h; method in brief: as §2
[19] = target: T5, Epidermal growth factor receptor (Homo sapiens, UniProt P00533); assay: Binding affinity to EGFR
[20] = tested on: NCI-H1975; assay: Antiproliferative activity against human NCI-H1975 cells harboring EGFR L858R/T790M mutant assessed as inhibition of colony formation after 9 days by crystal violet staining; assay type: functional, cell-based
Method in brief: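 H1975 cells seeded at 500 cells per 6-cm dish and grown 24 h, then treated at 0.1 to 10 nM. Medium with compound replaced every 3 days. After 9 days, fixed with 4% formaldehyde and stained with 0.2% crystal violet.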

[21] = tested on: HCC827; assay: Induction of apoptosis in human HCC827 cells harboring EGFR del E746-A750 mutant after 48 hrs by flow cytometry assay
[22] = target: T4, Epidermal growth factor receptor; assay: Inhibition of EGFR L858R/T790M mutant after 1.5 hr by FRET assay; assay type: protein assay
[23] = Antiproliferative activity against human HL7702 cells expressing wilt type EGFR after 72 hrs by MTS assay; details: L02, 72 h
[24] = target: T5, Epidermal growth factor receptor; assay: Inhibition of EGFR after 1.5 hr by FRET assay
[25] = target: T2, Epidermal growth factor receptor; assay: Binding affinity to EGFR L861Q mutant
[26] = target: Cyclin-G-associated kinase (Homo sapiens) (UniProt O14976); assay: Binding affinity to GAK at 100 nM
[27] = tested on: NCI-H1975; assay: Induction of Cell cycle arrest in human NCI-H1975 cells harboring EGFR L858R/T790M mutant assessed as G1 phase cells after 24 hrs by flow cytometry assay; assay type: functional, cell-based; method in brief: as §1
[28] = Cytotoxicity against human HLF1 cells after 72 hrs by MTS assay; assay type: cell-based; details: hlf1, 72 h
Method in brief: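 MTS proliferation read-out at 490 nm after 72 h exposure, cell number set to give absorbance 1.3−2.2. Six concentrations, 0.1 nM to 10 μM, at least six parallels each, repeated at least four times. IC50 from nonlinear sigmoidal dose−response fit.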

T5 sequence (P00533 whole entry): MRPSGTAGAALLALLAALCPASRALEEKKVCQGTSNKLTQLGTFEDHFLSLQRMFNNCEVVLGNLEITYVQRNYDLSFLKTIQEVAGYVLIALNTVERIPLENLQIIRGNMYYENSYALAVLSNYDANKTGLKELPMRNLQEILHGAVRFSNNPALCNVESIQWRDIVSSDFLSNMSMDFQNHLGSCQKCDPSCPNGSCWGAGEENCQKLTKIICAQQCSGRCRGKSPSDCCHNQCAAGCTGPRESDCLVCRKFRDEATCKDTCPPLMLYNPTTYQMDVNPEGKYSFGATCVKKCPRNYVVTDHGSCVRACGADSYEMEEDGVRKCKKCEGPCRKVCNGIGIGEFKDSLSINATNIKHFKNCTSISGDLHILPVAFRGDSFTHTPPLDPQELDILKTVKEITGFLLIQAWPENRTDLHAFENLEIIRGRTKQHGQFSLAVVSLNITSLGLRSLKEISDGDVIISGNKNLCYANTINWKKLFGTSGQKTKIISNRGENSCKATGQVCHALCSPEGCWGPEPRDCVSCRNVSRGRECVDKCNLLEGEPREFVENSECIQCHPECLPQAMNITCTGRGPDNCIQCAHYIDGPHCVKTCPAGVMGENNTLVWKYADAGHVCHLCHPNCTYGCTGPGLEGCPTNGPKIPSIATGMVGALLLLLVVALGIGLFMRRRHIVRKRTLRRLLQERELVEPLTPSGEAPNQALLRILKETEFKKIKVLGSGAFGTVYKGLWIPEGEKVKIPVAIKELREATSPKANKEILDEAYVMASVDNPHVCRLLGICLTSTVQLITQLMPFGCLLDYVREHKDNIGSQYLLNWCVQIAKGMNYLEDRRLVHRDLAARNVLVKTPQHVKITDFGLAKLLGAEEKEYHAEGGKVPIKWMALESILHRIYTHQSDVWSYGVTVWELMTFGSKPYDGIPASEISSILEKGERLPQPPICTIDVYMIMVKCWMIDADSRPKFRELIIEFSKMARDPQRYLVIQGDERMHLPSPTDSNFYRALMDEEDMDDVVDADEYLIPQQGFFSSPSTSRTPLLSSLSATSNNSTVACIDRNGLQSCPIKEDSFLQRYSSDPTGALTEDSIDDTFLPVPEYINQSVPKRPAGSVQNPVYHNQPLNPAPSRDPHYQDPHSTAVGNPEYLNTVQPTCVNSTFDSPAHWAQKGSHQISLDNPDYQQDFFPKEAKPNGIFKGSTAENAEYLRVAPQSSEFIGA
T3 sequence (P00533 25-1210 T790M limits assumed): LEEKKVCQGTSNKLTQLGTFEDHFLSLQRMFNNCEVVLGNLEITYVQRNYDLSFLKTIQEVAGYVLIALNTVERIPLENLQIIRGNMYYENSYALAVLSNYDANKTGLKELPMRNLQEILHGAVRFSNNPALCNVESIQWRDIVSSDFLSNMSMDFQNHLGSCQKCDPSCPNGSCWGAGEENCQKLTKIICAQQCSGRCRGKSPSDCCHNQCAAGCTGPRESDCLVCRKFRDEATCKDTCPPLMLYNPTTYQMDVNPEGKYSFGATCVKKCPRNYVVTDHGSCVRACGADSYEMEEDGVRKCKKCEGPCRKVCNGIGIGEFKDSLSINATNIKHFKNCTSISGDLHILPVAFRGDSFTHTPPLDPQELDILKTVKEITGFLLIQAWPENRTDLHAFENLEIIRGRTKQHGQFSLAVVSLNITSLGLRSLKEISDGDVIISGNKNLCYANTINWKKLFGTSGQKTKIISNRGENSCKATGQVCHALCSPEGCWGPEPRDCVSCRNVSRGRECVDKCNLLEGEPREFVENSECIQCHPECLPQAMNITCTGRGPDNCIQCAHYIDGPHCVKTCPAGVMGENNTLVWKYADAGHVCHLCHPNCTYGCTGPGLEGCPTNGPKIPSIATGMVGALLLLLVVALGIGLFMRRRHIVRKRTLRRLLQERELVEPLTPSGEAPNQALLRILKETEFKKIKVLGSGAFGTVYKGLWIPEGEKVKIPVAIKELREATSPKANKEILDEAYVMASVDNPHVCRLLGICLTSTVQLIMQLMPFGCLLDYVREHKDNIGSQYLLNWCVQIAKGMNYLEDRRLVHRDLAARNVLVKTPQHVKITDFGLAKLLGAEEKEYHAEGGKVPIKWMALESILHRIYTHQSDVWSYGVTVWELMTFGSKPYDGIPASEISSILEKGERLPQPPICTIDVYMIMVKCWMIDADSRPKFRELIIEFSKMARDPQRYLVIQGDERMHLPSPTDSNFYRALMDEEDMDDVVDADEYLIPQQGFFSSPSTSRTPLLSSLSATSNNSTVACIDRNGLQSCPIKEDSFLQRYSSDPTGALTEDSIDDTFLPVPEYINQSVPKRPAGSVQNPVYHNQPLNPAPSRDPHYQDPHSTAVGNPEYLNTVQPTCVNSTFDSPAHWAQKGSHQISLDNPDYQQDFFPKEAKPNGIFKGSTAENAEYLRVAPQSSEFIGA
T4 sequence (P00533 25-1210 T790M/L858R limits assumed): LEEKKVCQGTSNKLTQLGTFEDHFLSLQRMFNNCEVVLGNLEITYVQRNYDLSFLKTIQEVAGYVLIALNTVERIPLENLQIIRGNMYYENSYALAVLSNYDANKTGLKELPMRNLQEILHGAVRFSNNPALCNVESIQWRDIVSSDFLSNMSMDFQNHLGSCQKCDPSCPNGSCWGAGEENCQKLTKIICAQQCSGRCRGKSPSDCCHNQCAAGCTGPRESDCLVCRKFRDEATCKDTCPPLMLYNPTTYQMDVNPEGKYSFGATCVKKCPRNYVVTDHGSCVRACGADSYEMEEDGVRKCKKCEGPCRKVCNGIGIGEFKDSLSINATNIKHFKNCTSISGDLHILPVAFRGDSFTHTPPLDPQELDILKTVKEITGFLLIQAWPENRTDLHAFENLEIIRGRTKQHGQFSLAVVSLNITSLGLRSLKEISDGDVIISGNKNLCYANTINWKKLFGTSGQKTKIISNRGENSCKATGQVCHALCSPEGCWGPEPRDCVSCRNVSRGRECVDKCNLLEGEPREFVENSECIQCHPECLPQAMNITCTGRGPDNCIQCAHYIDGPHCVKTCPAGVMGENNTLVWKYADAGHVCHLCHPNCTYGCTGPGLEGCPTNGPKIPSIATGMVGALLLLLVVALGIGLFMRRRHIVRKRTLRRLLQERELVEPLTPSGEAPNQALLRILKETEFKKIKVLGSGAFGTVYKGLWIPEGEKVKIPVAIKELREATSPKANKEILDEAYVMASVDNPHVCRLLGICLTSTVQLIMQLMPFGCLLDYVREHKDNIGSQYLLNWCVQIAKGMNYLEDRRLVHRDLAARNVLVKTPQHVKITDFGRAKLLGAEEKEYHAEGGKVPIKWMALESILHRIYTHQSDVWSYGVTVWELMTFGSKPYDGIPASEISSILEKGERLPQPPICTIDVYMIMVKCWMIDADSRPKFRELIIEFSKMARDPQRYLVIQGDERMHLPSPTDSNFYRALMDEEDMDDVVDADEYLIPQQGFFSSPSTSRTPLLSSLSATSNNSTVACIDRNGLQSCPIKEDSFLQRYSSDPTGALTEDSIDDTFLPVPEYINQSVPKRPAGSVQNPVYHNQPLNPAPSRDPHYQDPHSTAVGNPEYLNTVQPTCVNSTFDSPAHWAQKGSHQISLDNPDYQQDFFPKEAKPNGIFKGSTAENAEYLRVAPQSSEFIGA
T1 sequence (P00533 25-1210 L858R limits assumed): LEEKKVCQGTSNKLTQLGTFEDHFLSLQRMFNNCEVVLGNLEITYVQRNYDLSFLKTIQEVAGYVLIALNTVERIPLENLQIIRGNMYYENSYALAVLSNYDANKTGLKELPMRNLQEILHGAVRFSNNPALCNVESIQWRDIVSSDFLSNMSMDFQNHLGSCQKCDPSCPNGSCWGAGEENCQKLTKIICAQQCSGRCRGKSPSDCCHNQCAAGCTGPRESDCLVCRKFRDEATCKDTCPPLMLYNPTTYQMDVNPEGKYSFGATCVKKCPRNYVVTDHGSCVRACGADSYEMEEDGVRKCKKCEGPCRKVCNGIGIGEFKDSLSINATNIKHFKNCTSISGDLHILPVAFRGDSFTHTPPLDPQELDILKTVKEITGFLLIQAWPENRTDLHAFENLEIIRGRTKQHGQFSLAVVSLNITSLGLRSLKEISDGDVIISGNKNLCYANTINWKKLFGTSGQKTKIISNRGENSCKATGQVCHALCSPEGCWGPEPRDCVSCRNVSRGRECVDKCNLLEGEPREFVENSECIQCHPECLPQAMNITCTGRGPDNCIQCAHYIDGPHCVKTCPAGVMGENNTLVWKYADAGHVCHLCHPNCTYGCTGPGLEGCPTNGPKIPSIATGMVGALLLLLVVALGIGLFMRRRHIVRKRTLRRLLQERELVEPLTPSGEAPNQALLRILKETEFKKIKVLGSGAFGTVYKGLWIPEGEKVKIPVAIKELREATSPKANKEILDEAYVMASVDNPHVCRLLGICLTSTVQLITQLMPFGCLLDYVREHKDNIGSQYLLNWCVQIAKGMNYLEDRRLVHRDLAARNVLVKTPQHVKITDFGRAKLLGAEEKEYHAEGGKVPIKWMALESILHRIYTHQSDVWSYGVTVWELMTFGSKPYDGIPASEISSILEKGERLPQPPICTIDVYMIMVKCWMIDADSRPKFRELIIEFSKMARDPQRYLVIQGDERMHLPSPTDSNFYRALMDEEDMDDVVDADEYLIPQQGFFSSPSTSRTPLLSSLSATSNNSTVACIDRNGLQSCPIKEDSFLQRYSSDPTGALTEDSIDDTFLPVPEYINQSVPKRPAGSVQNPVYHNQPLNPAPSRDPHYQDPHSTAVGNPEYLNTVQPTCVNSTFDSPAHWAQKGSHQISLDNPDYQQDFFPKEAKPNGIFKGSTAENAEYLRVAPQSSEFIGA

For `C=CC(=O)Nc1cccc(N2C(=O)N(Cc3ccccc3)Cc3cnc(Nc4ccc(N5CCN(C)CC5)cc4OC)nc32)c1`, the IC50 [1] was 0.38 nM, the Activity [2] was “Active” and the IC50 [3] was 0.72 nM. For the same compound, the Activity [4] was “Active”, the Activity [5] was “Active” and the Activity [6] was “Active”. For the same compound, the Activity [7] was “Active”, the Activity [8] was “Active” and the Kd [9] was 1.3 nM. The mortality at 336 h [10] was < 5%, the Activity [11] was “Active” and the Kd [12] was 0.29 nM. The Activity [13] was “inactive”, the IC50 [14] was 2660 nM and the Kd [15] was 0.3 nM. The IC50 [16] was 0.67 nM, the Activity [17] was “Active” and the Activity [18] was < 5%. The Kd [19] was 1.2 nM, the inhibition [20] was “Dose-dependent effect” and the Activity [21] was “Active”. For the same compound, the IC50 [22] was 0.93 nM, the IC50 [23] was 2390 nM and the IC50 [24] was 0.29 nM. The Kd [25] was 0.68 nM, the Activity [26] was “Active” and the Activity [27] was “Active”. For the same compound, the Activity [28] was “Non-toxic”.
